Laboratory results reported in ChEMBL document CHEMBL1149671, “Enantiopure five-membered cyclicdiamine derivatives as potent and selective inhibitors of factor Xa. Improving in vitro metabolic stability via core modifications” (Bioorg Med Chem Lett, 2007).
pIC50, pKi: −log10 of the molar value.

How the values were obtained:
Coagulation factor X = Coagulation factor X (Homo sapiens, UniProt P00742); experiment: Inhibition of human factor 10a
[1] = Cytotoxicity against HEK cells; type: cell-based; conditions: Homo sapiens, HEK293
[2] = biological target: Vitamin K-dependent protein C (Homo sapiens, UniProt P04070); experiment: Inhibition of human activated protein C
Coagulation factor XI = Coagulation factor XI (Homo sapiens, UniProt P03951); experiment: Inhibition of human factor 11a
Coagulation factor VII = biological target: T1, Coagulation factor VII (Homo sapiens, UniProt P08709); experiment: Inhibition of human factor 7a
T1 sequence (P08709 whole entry): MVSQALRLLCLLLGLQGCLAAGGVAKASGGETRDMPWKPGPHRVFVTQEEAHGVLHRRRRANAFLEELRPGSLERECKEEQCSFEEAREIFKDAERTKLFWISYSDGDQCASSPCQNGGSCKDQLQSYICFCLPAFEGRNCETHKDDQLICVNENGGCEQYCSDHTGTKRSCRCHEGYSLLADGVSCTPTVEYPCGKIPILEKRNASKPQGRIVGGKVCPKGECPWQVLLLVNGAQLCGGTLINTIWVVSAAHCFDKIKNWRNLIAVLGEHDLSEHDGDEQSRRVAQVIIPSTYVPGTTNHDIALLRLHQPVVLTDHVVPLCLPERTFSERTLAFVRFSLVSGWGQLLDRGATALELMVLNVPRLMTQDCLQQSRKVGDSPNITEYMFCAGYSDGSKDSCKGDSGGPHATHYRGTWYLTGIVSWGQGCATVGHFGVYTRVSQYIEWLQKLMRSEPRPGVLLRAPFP

[3] = Inhibition of human chymotrypsin
Plasma kallikrein = Plasma kallikrein (Homo sapiens, UniProt P03952); experiment: Inhibition of human plasma kallikrein; type: cell-free
Trypsin = Trypsin (Homo sapiens, UniProt P07477+P07478+P35030); experiment: Inhibition of human trypsin; type: protein assay
Prothrombin = Prothrombin (Homo sapiens, UniProt P00734); experiment: Inhibition of human thrombin
Plasminogen = Plasminogen (Homo sapiens, UniProt P00747); experiment: Inhibition of human Plasmin
[4] = biological target: Tissue-type plasminogen activator (Homo sapiens, UniProt P00750); experiment: Inhibition of human tissue plasminogen activator
[5] = biological target: Urokinase-type plasminogen activator (Homo sapiens, UniProt P00749); experiment: Inhibition of human urokinase
Liver microsomes = experiment: Metabolic stability in human liver microsomes assessed as microsomal intrinsic clearance rate; type: ADME, Microsome
Method in brief: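 Human liver microsomes, 10-min incubation. Metabolic stability given as % compound remaining. Microsomal intrinsic clearance rate (nmol/min/mg) is based on the % remaining after 10 min.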

[6] = Clearance in dog at 0.5 mg/kg, iv; type: ADME, organism-based, Canis lupus familiaris; set-up: dose 0.5 mg/kg, route intravenous; conditions: in vivo
Method in brief: (§1)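 Dogs. Intravenous dose 0.5 mg/kg, used for clearance (L/kg/h), steady-state volume of distribution (L/kg) and iv half-life.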

[7] = Volume of distribution at steady state in dog at 0.5 mg/kg, iv; type: ADME, organism-based, Canis lupus familiaris; set-up: dose 0.5 mg/kg, route intravenous; conditions: in vivo, read-out: Vdss; method in brief: as §1
[8] = Half life in dog at 0.5 mg/kg, iv; type: ADME, organism-based, Canis lupus familiaris; set-up: dose 0.5 mg/kg, route intravenous; conditions: in vivo; method in brief: as §1
[9] = Half life in dog at 0.2 mg/kg, po; type: ADME, organism-based, Canis lupus familiaris; set-up: dose 0.2 mg/kg, route oral; conditions: in vivo
[10] = Bioavailability in dog at 0.2 mg/kg, po; type: ADME, organism-based, Canis lupus familiaris; conditions: in vivo; method in brief: as §1

Coagulation factor X, sequence (P00742 41-179 limits assumed): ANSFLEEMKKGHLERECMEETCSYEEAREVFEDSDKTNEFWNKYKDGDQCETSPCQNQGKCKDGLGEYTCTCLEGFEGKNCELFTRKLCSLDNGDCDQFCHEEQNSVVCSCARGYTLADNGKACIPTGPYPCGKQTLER
Coagulation factor X, sequence (P00742 235-488 limits assumed): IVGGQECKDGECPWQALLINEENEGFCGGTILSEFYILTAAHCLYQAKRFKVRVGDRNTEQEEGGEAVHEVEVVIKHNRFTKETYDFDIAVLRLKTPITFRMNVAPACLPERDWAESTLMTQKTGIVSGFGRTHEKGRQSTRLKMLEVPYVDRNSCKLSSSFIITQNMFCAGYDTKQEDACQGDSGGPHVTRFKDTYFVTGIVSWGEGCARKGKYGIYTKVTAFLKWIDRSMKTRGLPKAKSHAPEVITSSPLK
Coagulation factor XI, sequence (P03951 19-387 limits assumed): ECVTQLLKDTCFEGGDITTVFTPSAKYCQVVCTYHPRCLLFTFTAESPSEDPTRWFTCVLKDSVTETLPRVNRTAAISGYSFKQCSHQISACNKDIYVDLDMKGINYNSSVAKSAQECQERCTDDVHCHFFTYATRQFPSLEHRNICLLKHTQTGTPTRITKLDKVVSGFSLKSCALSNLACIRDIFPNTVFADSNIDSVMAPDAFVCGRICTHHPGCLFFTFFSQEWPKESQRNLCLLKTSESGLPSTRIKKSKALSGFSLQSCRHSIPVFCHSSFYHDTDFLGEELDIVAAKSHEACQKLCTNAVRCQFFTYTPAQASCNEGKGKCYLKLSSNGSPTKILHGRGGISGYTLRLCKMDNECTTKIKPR
Coagulation factor XI, sequence (P03951 388-625 limits assumed): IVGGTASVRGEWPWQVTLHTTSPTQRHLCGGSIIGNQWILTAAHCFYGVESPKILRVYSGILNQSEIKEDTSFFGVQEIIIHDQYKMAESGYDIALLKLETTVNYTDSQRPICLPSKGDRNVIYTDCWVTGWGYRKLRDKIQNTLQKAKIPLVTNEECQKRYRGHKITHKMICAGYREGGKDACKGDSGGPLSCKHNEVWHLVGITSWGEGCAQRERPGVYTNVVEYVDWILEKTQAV
Vitamin K-dependent protein C, sequence (P04070 43-197 limits assumed): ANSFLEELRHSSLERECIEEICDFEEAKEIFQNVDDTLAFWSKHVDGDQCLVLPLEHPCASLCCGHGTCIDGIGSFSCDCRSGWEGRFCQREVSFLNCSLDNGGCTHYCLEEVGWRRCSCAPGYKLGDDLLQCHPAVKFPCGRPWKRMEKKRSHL
Vitamin K-dependent protein C, sequence (P04070 212-461 limits assumed): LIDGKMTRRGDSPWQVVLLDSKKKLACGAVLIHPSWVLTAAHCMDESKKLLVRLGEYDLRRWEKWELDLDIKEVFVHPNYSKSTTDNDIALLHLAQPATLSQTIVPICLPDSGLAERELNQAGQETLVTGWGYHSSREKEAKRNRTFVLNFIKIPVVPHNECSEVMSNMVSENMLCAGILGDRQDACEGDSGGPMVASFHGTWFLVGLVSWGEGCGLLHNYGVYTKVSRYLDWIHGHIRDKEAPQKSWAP
Plasminogen, sequence (P00747 97-580 limits assumed): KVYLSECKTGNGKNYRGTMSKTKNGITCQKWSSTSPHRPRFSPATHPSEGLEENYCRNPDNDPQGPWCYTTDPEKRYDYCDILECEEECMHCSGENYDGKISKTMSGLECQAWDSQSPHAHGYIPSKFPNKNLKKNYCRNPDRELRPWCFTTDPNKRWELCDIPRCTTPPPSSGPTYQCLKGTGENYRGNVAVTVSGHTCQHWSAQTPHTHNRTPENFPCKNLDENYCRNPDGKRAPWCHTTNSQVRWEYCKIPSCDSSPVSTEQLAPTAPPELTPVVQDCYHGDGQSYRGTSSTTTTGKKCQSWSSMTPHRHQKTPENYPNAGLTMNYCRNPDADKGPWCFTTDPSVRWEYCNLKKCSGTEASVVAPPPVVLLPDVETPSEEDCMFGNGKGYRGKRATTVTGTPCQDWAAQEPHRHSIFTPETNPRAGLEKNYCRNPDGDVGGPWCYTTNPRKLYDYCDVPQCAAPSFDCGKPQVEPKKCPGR
Plasminogen, sequence (P00747 581-810 limits assumed): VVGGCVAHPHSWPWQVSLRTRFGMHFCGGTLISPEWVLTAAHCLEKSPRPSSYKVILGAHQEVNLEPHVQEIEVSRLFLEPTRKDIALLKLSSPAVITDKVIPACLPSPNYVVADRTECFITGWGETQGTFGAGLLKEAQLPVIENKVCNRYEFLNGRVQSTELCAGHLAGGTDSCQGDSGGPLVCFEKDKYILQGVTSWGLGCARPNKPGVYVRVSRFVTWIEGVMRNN
Tissue-type plasminogen activator, sequence (P00750 whole entry): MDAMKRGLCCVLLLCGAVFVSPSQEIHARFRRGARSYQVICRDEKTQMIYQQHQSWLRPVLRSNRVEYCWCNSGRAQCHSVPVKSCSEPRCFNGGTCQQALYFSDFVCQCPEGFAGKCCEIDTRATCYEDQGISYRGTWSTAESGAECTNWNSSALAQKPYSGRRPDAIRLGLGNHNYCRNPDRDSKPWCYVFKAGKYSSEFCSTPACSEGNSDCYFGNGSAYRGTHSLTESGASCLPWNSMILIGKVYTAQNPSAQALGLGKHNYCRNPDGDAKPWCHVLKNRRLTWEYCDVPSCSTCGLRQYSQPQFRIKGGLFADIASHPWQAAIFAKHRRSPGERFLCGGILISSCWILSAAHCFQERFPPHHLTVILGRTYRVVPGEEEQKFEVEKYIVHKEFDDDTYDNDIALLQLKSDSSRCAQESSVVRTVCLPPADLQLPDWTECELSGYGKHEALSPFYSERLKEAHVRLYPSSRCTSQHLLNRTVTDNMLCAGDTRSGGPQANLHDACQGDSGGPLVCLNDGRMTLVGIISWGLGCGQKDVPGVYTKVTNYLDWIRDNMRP
Plasma kallikrein, sequence (P03952 20-390 limits assumed): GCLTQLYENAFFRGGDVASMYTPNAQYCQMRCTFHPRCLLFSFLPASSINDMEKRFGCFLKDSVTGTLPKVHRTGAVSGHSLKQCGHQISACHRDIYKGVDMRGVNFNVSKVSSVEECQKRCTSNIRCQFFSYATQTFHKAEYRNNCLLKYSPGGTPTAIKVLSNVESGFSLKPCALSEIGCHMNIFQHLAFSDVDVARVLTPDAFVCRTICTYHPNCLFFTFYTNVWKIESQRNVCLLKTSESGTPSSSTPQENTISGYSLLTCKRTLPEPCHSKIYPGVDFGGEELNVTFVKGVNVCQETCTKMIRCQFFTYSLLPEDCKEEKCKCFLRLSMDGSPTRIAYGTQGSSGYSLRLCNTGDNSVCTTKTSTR
Plasma kallikrein, sequence (P03952 391-638 limits assumed): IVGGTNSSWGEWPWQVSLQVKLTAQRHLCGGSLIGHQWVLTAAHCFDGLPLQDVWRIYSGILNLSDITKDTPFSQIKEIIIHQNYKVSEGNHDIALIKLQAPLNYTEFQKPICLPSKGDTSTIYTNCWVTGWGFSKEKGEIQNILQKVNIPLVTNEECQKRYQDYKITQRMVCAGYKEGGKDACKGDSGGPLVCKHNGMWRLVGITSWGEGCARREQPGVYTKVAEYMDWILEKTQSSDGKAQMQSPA

SMILES | pKi (Coagulation factor X) | pIC50 [1] | also measured
O=C(N[C@@H]1Cc2ccccc2[C@@H]1NC(=O)c1ccc(-n2ccccc2=O)cc1)c1ccc2c(Cl)c[nH]c2c1 | 9.00 | – | –
COCC(=O)N1C[C@H](NC(=O)c2ccc(-n3ccccc3=O)cc2)[C@H](NC(=O)c2ccc(Cl)s2)C1 | 9.44 | < 4.00 | –
O=C(N[C@H]1C[C@H](C(=O)N2CCOCC2)C[C@H]1NC(=O)c1ccc(Cl)s1)c1ccc(-n2ccccc2=O)cc1 | 8.80 | – | –
O=C(N[C@H]1C[C@H](C(=O)O)C[C@H]1NC(=O)c1ccc(Cl)s1)c1ccc(-n2ccccc2=O)cc1 | 8.72 | – | pKi [2]: < 4.68; pKi (Coagulation factor XI): < 4.96; pKi (Coagulation factor VII): < 4.96; pKi [3]: < 4.70; pKi (Plasma kallikrein): < 5.22; Ki (Trypsin): > 5000 nM; pKi (Prothrombin): < 4.92; pKi (Plasminogen): < 4.66; pKi [4]: < 4.68; pKi [5]: < 4.85
O=C(N[C@H]1CN(C(=O)OCC2c3ccccc3-c3ccccc32)C[C@H]1NC(=O)c1ccc2c(Cl)c[nH]c2c1)c1ccc(-n2ccccc2=O)cc1 | 6.79 | < 4.00 | –
COC(=O)C1C[C@H](NC(=O)c2ccc(-n3ccccc3=O)cc2)[C@H](NC(=O)c2ccc3c(Cl)c[nH]c3c2)C1 (stereo partly specified) | 8.52 | – | –
COCCOC(=O)N1C[C@H](NC(=O)c2ccc(-n3ccccc3=O)cc2)[C@H](NC(=O)c2ccc(Cl)s2)C1 | 9.03 | < 4.00 | –
O=C(N[C@H]1COC[C@H]1NC(=O)c1ccc(Cl)s1)c1ccc(-n2ccccc2=O)cc1 | 8.59 | – | pKi [2]: < 4.68; CL (Liver microsomes): 0.031 nmol/mg/min; pKi (Coagulation factor XI): < 4.96; pKi (Coagulation factor VII): < 4.96; pKi [3]: < 4.70; Ki (Trypsin): > 5000 nM; pKi (Prothrombin): < 4.92; pKi (Plasminogen): < 4.66; pKi [4]: < 4.68; pKi [5]: < 4.85; clearance [6]: 26.7 mL/min/kg; Vd [7]: 1 L/kg; half-life [8]: 1.2 h; half-life [9]: 1.2 h; bioavailability [10]: 97%
CNC(=O)N1C[C@H](NC(=O)c2ccc(-n3ccccc3=O)cc2)[C@H](NC(=O)c2ccc(Cl)s2)C1 | 8.96 | < 4.00 | CL (Liver microsomes): 0 nmol/mg/min
CCOC(=O)N1C[C@H](NC(=O)c2ccc(-n3ccccc3=O)cc2)[C@H](NC(=O)c2ccc3c(Cl)c[nH]c3c2)C1 | 8.55 | – | –
CN(C)C(=O)N1C[C@H](NC(=O)c2ccc(-n3ccccc3=O)cc2)[C@H](NC(=O)c2ccc(Cl)s2)C1 | 9.25 | < 4.00 | CL (Liver microsomes): 0 nmol/mg/min
O=C(N[C@H]1C[C@H](C(=O)NC2CC2)C[C@H]1NC(=O)c1ccc(Cl)s1)c1ccc(-n2ccccc2=O)cc1 | 8.80 | – | –
O=C(N[C@H]1CN(C(=O)N2CCCC2)C[C@H]1NC(=O)c1ccc(Cl)s1)c1ccc(-n2ccccc2=O)cc1 | 8.77 | < 4.00 | –
O=C(N[C@H]1Cc2ccccc2[C@H]1NC(=O)c1ccc2c(Cl)c[nH]c2c1)c1ccc(-n2ccccc2=O)cc1 | 9.08 | – | –
COCCNC(=O)[C@H]1C[C@H](NC(=O)c2ccc(-n3ccccc3=O)cc2)[C@H](NC(=O)c2ccc(Cl)s2)C1 | 8.54 | – | –
O=C(N[C@H]1CN(C(=O)c2ccccc2)C[C@H]1NC(=O)c1ccc(Cl)s1)c1ccc(-n2ccccc2=O)cc1 | 8.66 | < 4.00 | –
O=C(N[C@H]1CN(C(=O)C2CC2)C[C@H]1NC(=O)c1ccc(Cl)s1)c1ccc(-n2ccccc2=O)cc1 | 8.68 | < 4.00 | –
O=C(N[C@H]1COC[C@H]1NC(=O)c1ccc2c(Cl)c[nH]c2c1)c1ccc(-n2ccccc2=O)cc1 | 8.59 | – | –
O=C(N[C@@H]1Cc2ccccc2[C@@H]1NC(=O)c1ccc2c(Cl)c[nH]c2c1)c1ccc(-n2ccccc2=O)cc1 | 9.68 | – | –
CC(C)(C)C(=O)N1C[C@H](NC(=O)c2ccc(-n3ccccc3=O)cc2)[C@H](NC(=O)c2ccc(Cl)s2)C1 | 8.77 | < 4.00 | –
